Calls of active or inactive are those of the source. No cut-off for these calls is given here. Starred links: 1 amine or outer side, 2 acyl side, 3 side chain; linkers in the order of their positions; H or OH if unused. Non-standard residues stand in square brackets, D forms with d. Residues, ends and D or L forms follow the SMILES beside them. X1 = Cn1cc(N[*:1])cc1C(=O)[*:2]
Columns and labels:
Format in all cases: nucleic-acid assay
Nucleic Acid [1] = test: Binding affinity to 5^-TTTCACA-3^ sequence of [32P] labeled DNA at 2 uM after 120 mins by DNase1 foot printing
Summary of the method: (§1)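 5'-32P-labeled PCR duplexes (158-mer upper strand, 135-mer lower strand) were equilibrated with varying peptide concentrations in 5 mM sodium cacodylate, pH 6.5, at room temperature for 120 min. DNase I (final 0.009 unit/mL, limited to <30% digestion) was added for 10 min at 37 °C. Products were resolved on denaturing 8% polyacrylamide/8 M urea gels and band volumes integrated to give fractional saturation. Apparent K was taken as the peptide concentration at 50% saturation. Hill coefficient came from the slope of a least-squares Hill plot using at least six points.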

Nucleic Acid [2] = test: Binding affinity to 13-mer DNA duplex U4A-L4T assessed as conformational change after 60 mins by circular dichroism
Summary of the method: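 CD spectra were recorded at 37 °C after 60 min incubation. Difference spectra were obtained by subtracting the duplex-alone and peptide-alone contributions.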

Nucleic Acid [3] = test: Binding affinity to 5^-ATTTTCTCC-3^ sequence of [32P] labeled DNA at 2 uM after 120 mins by DNase1 foot printing; summary of the method: as §1
Nucleic Acid [4] = test: Binding affinity to 5^-GAGAAAATACC-3^ sequence of [32P] labeled DNA at 2 uM after 120 mins by DNase1 foot printing; summary of the method: as §1
Nucleic Acid [5] = test: Binding affinity to 5^-TTTTCTC-3^ sequence of [32P] labeled DNA at 2 uM after 120 mins by DNase1 foot printing; summary of the method: as §1
Nucleic Acid [6] = test: Binding affinity to 5^-TTTC-3^ sequence of [32P] labeled DNA at 2 uM after 120 mins by DNase1 foot printing; summary of the method: as §1
Nucleic Acid [7] = test: Binding affinity to 5^-GGAGAAAATACC-3^ sequence of [32P] labeled DNA at 2 uM after 120 mins by DNase1 foot printing; summary of the method: as §1
Nucleic Acid [8] = test: Binding affinity to 5^-TTTTCTCC-3^ sequence of [32P] labeled DNA at 2 uM after 120 mins by DNase1 foot printing; summary of the method: as §1

Ka (Nucleic Acid [1]) [M⁻¹] | Activity (Nucleic Acid [2]) | Ka (Nucleic Acid [3]) [M⁻¹] | Ka (Nucleic Acid [4]) [M⁻¹] | Ka (Nucleic Acid [5]) [M⁻¹] | Ka (Nucleic Acid [6]) [M⁻¹] | Ka (Nucleic Acid [7]) [M⁻¹] | Ka (Nucleic Acid [8]) [M⁻¹] | SMILES
8.4e+06 | Active | 9.7e+06 | – | – | – | – | – | Cn1cc(NC(=O)c2cc(NC(=O)[C@H](CCCCN)NC(=O)[C@H](CCCNC(=N)N)NC(=O)[C@@H]3CCCN3C(=O)[C@@H](N)Cc3cnc[nH]3)cn2C)cc1C(=O)Nc1cc(C(=O)Nc2cc(C(=O)N[C@@H](CCCNC(=N)N)C(N)=O)n(C)c2)n(C)c1
– | Dose-dependent effect | – | 2.7e+06 | 3.4e+06 | – | – | – | Cn1cc(NC(=O)c2cc(NC(=O)[C@H](CCCCN)NC(=O)[C@H](CCCNC(=N)N)NC(=O)[C@@H]3CCCN3C(=O)[C@@H](N)Cc3cnc[nH]3)cn2C)cc1C(=O)Nc1cc(C(=O)Nc2cc(C(=O)N[C@@H](CCCCN)C(=O)N[C@@H](CCCNC(=N)N)C(N)=O)n(C)c2)n(C)c1 (H-HPRK[X1][X1][X1][X1]KR-NH2)
– | Active | – | – | – | 1.4e+06 | 4.7e+06 | 3.6e+06 | Cn1cc(NC(=O)c2cc(NC(=O)C(CCCCN)NC(=O)[C@H](CCCNC(=N)N)NC(=O)[C@@H]3C[C@@H](O)CN3C(=O)[C@@H](N)Cc3cnc[nH]3)cn2C)cc1C(=O)Nc1cc(C(=O)Nc2cc(C(=O)N[C@@H](CCCCN)C(=O)N[C@@H](CCCNC(=N)N)C(N)=O)n(C)c2)n(C)c1 (single isomer, unassigned)
